Experimental data: ChEMBL document CHEMBL4842395, “Design and Synthesis of Oleanolic Acid Trimers to Enhance Inhibition of Influenza Virus Entry” (ACS Med Chem Lett, 2021)
Numbered stars: 1 amine (or outer) side, 2 acyl side, 3 side chain; on linkers, the order of the positions; unused ones are H or OH. Bridge positions count the residues as written; N and C are the ends. Square brackets hold non-standard residues; d marks the D form. Peptide text beside a SMILES is read from it. I, II: the chains in the order shown. X1 = O=C(O)C1(OCCCCC(=O)[*:2])C[C@H](O)[C@@H](N[*:1])[C@H]([C@H](O)[C@H](O)CO)O1; X2 = O=C(NCCCCCCN[*:1])c1cc(C(=O)NCCCCCCN[*:2])cc(C(=O)NCCCCCCN[*:3])c1

How the values were obtained:
[1] = system: Influenza A virus; experiment: Antiviral activity against Influenza A virus (A/WSN/1933(H1N1)) infected in MDCK cells assessed as suppression of M2 protein expression at early stage of infection measured after 2 hrs post infection by Western blot analysis; assay type: functional
Method in brief: (§1)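 Time-of-addition study in MDCK cells infected with A/WSN/33 (H1N1). Compound was present during one of five windows: 0–10, 0–2, 2–5, 5–8 or 8–10 h, corresponding to entry (0–2 h), replication/translation (2–8 h) and release (8–10 h). M2 and NP protein levels were compared with a DMSO control.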

[2] = Selectivity index, ratio of CC50 for MDCK cells to IC50 for antiviral activity against Influenza A virus (B/Sichuan/531/2018(Victoria)); assay type: toxicity; settings: dog, read-out: Ratio CC50/IC50
[3] = Selectivity ratio of CC50 for MDCK cells to IC50 for Influenza A virus A/WSN/33(H1N1) infected in MDCK cells; assay type: toxicity, cell-based; settings: dog, read-out: Ratio CC50/IC50
Method in brief: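 Selectivity index calculated as CC50 (uninfected MDCK cells, CellTiter-Glo) divided by IC50 (inhibition of A/WSN/33 H1N1-induced CPE in MDCK cells).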

[4] = Cytotoxicity against MDCK cells assessed as reduction in cell viability by CellTiter-Glo assay; assay type: cell-based, Canis lupus familiaris; settings: dog
Method in brief: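 Viability of normal, uninfected MDCK cells measured by CellTiter-Glo. Medium containing 1% DMSO was the negative control. CC50 is the concentration that reduces viability by 50%.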

[5] = biological target: Hemagglutinin (Influenza A virus (A/Puerto Rico/8/1934(H1N1)), UniProt P03452); experiment: Binding affinity to CM5 chip immobilized Influenza A virus (A/Michigan/45/2015) (H1N1)) hemagglutin assessed as dissociation constant by surface plasmon resonance assay
[6] = Selectivity index, ratio of CC50 for MDCK cells to IC50 for antiviral activity against Influenza A virus (A/Hong Kong/4801/2014 (H3N2)); assay type: toxicity; settings: dog, read-out: Ratio CC50/IC50
[7] = system: Influenza A virus; experiment: Antiviral activity against Influenza A virus (A/WSN/1933(H1N1)) infected in MDCK cells assessed as suppression of NP protein expression measured after 2 hrs post infection by Western blot analysis; assay type: functional; method in brief: as §1
[8] = system: Influenza A virus; experiment: Antiviral activity against Influenza A virus (A/WSN/1933(H1N1)) infected in MDCK cells assessed as inhibition of virus-induced cytopathic effect at 100 uM measured after 40 hrs incubation by inverted microscpic imaging analysis; assay type: functional
Method in brief: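 MDCK cells infected with influenza A/WSN/33 (H1N1), with compounds at 100 μM. Viral CPE judged by direct microscopic observation. DMSO served as the negative control and oseltamivir phosphate as the positive control. Triplicate experiments, with standard deviations.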

[9] = system: Influenza B virus; experiment: Antiviral activity against Influenza B virus (B/Sichuan/531/2018(Victoria)) infected in cells assessed as reduction in infected cells; assay type: functional, organism-based
[10] = system: Influenza A virus; experiment: Antiviral activity against Influenza A virus (A/Hong Kong/4801/2014 (H3N2)) infected in cells assessed as reduction in infected cells; assay type: functional, organism-based
[11] = system: Influenza A virus; experiment: Antiviral activity against Influenza A virus (A/WSN/1933(H1N1)) infected in MDCK cells assessed as s reduction in virus-induced cytopathic effect after 40 hrs incubation by CellTiter-Glo assay; assay type: functional, organism-based
Method in brief: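 CPE-based dose–response in MDCK cells infected with A/WSN/33 (H1N1), using the CellTiter-Glo viability read-out. Medium with 1% DMSO was the negative control and oseltamivir phosphate the positive control. IC50 is the concentration giving 50% inhibition of virus-induced CPE. Means of duplicate samples from three independent experiments.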

[12] = biological target: Hemagglutinin (Influenza A virus, UniProt B4URE7); experiment: Inhibition of CM5 chip immobilized Influenza A virus (A/Viet Nam/1203/2004(H5N1)) HA by SPR method
Sequence of Hemagglutinin (B4URE7 whole entry): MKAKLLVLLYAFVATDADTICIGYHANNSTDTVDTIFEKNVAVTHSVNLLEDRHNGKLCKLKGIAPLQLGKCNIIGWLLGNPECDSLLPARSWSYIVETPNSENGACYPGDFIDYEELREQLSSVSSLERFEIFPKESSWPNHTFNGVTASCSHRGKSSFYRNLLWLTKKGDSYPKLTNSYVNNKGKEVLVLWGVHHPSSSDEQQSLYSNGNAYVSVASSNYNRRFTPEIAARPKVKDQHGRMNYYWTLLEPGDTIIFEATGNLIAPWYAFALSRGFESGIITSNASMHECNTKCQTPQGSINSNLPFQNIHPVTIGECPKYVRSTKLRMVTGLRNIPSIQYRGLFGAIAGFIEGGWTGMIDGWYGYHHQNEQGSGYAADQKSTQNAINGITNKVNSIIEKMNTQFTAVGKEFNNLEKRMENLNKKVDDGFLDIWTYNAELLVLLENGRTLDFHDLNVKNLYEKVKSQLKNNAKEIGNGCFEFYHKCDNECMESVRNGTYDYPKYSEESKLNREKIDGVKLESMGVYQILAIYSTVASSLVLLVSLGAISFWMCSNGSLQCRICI

Sequence of Hemagglutinin (Influenza A virus (A/Puerto Rico/8/1934(H1N1)), UniProt P03452) (P03452 whole entry): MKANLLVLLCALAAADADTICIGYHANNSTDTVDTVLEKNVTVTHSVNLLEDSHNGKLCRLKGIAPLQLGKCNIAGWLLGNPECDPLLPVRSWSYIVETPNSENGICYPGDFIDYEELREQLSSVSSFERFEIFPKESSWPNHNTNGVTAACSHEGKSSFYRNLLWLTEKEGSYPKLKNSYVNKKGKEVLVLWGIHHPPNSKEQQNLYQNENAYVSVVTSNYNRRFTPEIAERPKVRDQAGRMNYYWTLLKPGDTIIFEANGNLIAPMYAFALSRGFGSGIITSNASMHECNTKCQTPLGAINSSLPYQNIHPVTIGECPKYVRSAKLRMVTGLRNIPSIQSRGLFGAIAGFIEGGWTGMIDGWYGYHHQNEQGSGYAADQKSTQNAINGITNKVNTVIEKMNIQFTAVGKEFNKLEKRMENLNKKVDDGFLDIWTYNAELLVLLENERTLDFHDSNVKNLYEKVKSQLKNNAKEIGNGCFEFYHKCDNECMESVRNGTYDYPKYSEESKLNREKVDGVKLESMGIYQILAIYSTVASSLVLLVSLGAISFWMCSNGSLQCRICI

For CC1(C)CC[C@]2(C(=O)NCCCCc3cn(Cc4cc(Cn5cc(CCCCNC(=O)[C@]67CCC(C)(C)C[C@H]6C6=CC[C@@H]8[C@@]9(C)CC[C@H](O)C(C)(C)[C@@H]9CC[C@@]8(C)[C@]6(C)CC7)nn5)cc(Cn5cc(CCCCNC(=O)[C@]67CCC(C)(C)C[C@H]6C6=CC[C@@H]8[C@@]9(C)CC[C@H](O)C(C)(C)[C@@H]9CC[C@@]8(C)[C@]6(C)CC7)nn5)c4)nn3)CC[C@]3(C)C(=CC[C@@H]4[C@@]5(C)CC[C@H](O)C(C)(C)[C@@H]5CC[C@]43C)[C@@H]2C1, the “inhibition (INH)” value [1] was greater than 90%, the selectivity ratio [2] was greater than 53.5 and the selectivity ratio [3] was greater than 435. It also gave a CC50 [4] greater than 100 µM, a Kd [5] of 2.63 µM and a selectivity ratio [6] greater than 21.8. The “inhibition (INH)” value [7] was greater than 90%, the inhibition at 100 µM [8] was greater than 80% and the IC50 [9] was 1.87 µM. The IC50 [10] was 4.58 µM and the IC50 [11] was 0.23 µM.
In the case of CC(=O)N[C@H]1[C@H]([C@H](O)[C@H](O)CO)OC(OCCCCC(=O)NCC(=O)N[C@@H](CO)C(=O)NCC(=O)N[C@@H](CO)C(=O)N[C@@H](C)C(=O)N[C@@H](CO)C(=O)NCC(=O)N[C@@H](CO)C(=O)NCC(=O)NCCCCCCNC(=O)c2cc(C(=O)NCCCCCCNC(=O)CNC(=O)[C@H](CO)NC(=O)CNC(=O)[C@H](CO)NC(=O)[C@H](C)NC(=O)[C@H](CO)NC(=O)CNC(=O)[C@H](CO)NC(=O)CNC(=O)CCCCOC3(C(=O)O)C[C@H](O)[C@@H](NC(C)=O)[C@H]([C@H](O)[C@H](O)CO)O3)cc(C(=O)NCCCCCCNC(=O)CNC(=O)[C@H](CO)NC(=O)CNC(=O)[C@H](CO)NC(=O)[C@H](C)NC(=O)[C@H](CO)NC(=O)CNC(=O)[C@H](CO)NC(=O)CNC(=O)CCCCOC3(C(=O)O)C[C@H](O)[C@@H](NC(C)=O)[C@H]([C@H](O)[C@H](O)CO)O3)c2)(C(=O)O)C[C@@H]1O (some centres not stated) (I: Ac-[X1]GSGSASGSG / II: Ac-[X1]GSGSASGSG / III: Ac-[X1]GSGSASGSG; linker I:C-II:C-III:C via X2), the Kd [12] is reported as 0.446 µM.
